≈ marks a conversion by molar mass, not a printed value. Calls of active or inactive are those of the source. The calls are words filed in the database; no cut-off is given here.
Tests used:
[1] = system: Liver; assay: Metabolic stability in rat liver microsomes; assay type: ADME, microsome
[2] = system: Liver; assay: Metabolic stability in human liver microsomes; assay type: ADME, microsome
[3] = Aqueous solubility of the compound at pH 7.4; assay type: physicochemical
How it was run: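 Aqueous solubility measured at pH 7.4.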

[4] = target: Adenosine receptor A2a (Homo sapiens) (UniProt P29274); assay: Displacement of [3H]-ZM241385 from human adenosine A2A receptor expressed in HEK293 cell membranes at 0.1 uM after 90 mins relative to control
How it was run: (§1)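 Membranes from HEK-293 cells stably transfected with human A1, A2A or A3 receptor, pretreated with 1 U/ml ADA. Membranes are incubated 90 min at room temperature with gentle agitation. Tracer and buffer per receptor: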

[5] = system: Liver; assay: Metabolic stability in mouse liver microsomes; assay type: ADME, microsome
[6] = target: T1, Adenosine receptor A2b (Homo sapiens, UniProt P29275); assay: Displacement of [3H]-MRS-1754 from human adenosine A2B receptor expressed in HEK293 cell membranes after 90 mins; conditions: read-out: Ki
T1 sequence (P29275 whole entry): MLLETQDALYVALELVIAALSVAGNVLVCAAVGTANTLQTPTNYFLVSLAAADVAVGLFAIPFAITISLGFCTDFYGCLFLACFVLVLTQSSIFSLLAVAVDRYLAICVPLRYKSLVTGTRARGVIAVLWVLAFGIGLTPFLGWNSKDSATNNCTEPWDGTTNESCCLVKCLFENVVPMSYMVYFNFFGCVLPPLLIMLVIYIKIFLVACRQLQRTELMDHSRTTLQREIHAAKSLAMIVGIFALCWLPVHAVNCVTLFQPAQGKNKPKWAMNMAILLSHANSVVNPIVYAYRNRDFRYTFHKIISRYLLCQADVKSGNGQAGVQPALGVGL
How it was run: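 Membranes from HEK-293 cells stably expressing human A2B, ADA-treated, incubated with 1.6 nM [3H]-MRS-1754 in 50 mM Tris pH 6.5, 5 mM MgCl2, 1 mM EDTA, 1 U/ml ADA. Incubation 90 min at room temperature. Filtration; nonspecific binding with 100 µM NECA. Eight compound concentrations, each in triplicate; Ki derived by fitting.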

[7] = target: T1, Adenosine receptor A2b; assay: Antagonist activity at human adenosine A2B receptor expressed in mouse NIH/3T3 cells assessed as inhibition of NECA-induced IL-6 release incubated for 15 mins followed by agonist treatment for 15 mins by HTRF assay; assay type: cell-based
[8] = Half life in C57BL/6J mouse at 10 mg/kg, po; assay type: ADME, organism-based; conditions: in vivo
How it was run: (§2)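 Oral dosing at 10 mg/Kg in C57BL/6J mice. Vehicle is DMAC (10%), CrEL (10%), PEG300 (10%) in water, pH ~9, or, for one compound, DMSO (10%), CrEL (10%), PEG300 (10%) in water, pH ~7.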

[9] = AUC (0 to t) in C57BL/6J mouse at 10 mg/kg, po; assay type: ADME, organism-based; conditions: in vivo; how it was run: as §2
[10] = target: T2, Adenosine receptor A3 (Homo sapiens) (UniProt P0DMS8); assay: Displacement of [3H]-HEMADO from human adenosine A3 receptor expressed in HEK293 cell membranes at 1 uM after 90 mins relative to control; how it was run: as §1
T2 sequence (whole entry): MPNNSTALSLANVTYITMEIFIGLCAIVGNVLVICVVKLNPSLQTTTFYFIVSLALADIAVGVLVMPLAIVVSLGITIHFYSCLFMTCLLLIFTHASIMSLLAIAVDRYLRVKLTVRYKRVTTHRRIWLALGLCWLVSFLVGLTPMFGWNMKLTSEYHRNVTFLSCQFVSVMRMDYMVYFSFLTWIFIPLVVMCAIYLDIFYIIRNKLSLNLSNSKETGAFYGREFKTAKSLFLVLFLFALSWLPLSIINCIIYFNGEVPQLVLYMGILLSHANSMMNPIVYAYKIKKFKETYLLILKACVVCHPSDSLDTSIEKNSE

[11] = Cmax in C57BL/6J mouse at 10 mg/kg, po; assay type: ADME, organism-based; set-up: dose 10 mg/kg, route oral; conditions: in vivo; how it was run: as §2
[12] = Oral bioavailability in C57BL/6J mouse at 10 mg/kg; assay type: ADME, organism-based; conditions: in vivo; how it was run: as §2
[13] = target: T3, Adenosine receptor A1 (Homo sapiens) (UniProt P30542); assay: Displacement of [3H]-DPCPX from human adenosine A1 receptor expressed in HEK293 cell membranes at 0.1 uM after 90 mins relative to control; how it was run: as §1
T3 sequence (whole entry): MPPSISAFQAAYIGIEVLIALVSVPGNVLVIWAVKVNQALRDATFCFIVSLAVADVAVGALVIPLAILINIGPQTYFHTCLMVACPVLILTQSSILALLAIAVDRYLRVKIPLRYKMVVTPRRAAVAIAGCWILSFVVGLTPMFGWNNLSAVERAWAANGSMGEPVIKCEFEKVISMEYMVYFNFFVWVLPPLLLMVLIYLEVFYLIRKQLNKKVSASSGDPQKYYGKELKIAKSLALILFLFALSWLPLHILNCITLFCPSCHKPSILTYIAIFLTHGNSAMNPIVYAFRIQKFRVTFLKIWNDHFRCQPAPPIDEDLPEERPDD

[14] = target: T1, Adenosine receptor A2b; assay: Antagonist activity at human adenosine A2B receptor expressed in HEK293 cells assessed as inhibition of NECA-induced increase in cAMP accumulation incubated for 15 mins followed by agonist treatment for 15 mins by HTRF assay; assay type: functional, cell-based
How it was run: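 HEK-293 cells overexpressing human A2B, 24 h cultures, are pretreated with 1 U/mL ADA for 90 min at 37°C. Cells are harvested and preincubated with increasing compound concentrations for 15 min at room temperature in DMEM with ADA.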

[15] = target: Voltage-gated inwardly rectifying potassium channel KCNH2 (Homo sapiens, UniProt Q12809); assay: Inhibition of human ERG
[16] = Inhibition of CYP450 (unknown origin); assay type: ADME, Homo sapiens
[17] = system: MDCK; assay: Cytotoxicity against MDCK cells; assay type: cell-based; conditions: Canis lupus familiaris
[18] = system: Mus musculus; assay: Antiinflammatory activity in ovalbumin-induced allergic asthma mouse model assessed as reduction in total cell count in bronchoalveolar lavage fluid at 3 mg/kg administered ip bid; assay type: functional, organism-based
[19] = system: HepG2; assay: Cytotoxicity against human HepG2 cells; assay type: cell-based
[20] = system: Mus musculus; assay: Antiinflammatory activity in […] allergic asthma mouse model assessed as inhibition of airway hyper-responsiveness at 3 mg/kg administered ip bid; assay type: functional, organism-based
[21] = system: P-gp; assay: Substrate activity at P-gp (unknown origin) assessed as ratio of permeability from basolateral to apical side over apical to basolateral side; assay type: ADME; conditions: human, not told

Adenosine receptor A2a (Homo sapiens), sequence (P29274 whole entry): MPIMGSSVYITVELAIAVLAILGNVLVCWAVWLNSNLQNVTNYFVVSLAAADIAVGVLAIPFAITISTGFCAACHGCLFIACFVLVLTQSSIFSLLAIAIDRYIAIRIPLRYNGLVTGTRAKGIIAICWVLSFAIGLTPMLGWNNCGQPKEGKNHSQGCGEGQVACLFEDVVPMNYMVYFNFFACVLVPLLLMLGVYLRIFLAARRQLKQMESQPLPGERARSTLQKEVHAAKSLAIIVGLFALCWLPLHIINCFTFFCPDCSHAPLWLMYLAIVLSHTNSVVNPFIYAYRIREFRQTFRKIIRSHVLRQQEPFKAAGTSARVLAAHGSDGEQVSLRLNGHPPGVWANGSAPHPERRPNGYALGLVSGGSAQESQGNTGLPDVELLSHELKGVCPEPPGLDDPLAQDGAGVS
Voltage-gated inwardly rectifying potassium channel KCNH2, sequence (Q12809 whole entry): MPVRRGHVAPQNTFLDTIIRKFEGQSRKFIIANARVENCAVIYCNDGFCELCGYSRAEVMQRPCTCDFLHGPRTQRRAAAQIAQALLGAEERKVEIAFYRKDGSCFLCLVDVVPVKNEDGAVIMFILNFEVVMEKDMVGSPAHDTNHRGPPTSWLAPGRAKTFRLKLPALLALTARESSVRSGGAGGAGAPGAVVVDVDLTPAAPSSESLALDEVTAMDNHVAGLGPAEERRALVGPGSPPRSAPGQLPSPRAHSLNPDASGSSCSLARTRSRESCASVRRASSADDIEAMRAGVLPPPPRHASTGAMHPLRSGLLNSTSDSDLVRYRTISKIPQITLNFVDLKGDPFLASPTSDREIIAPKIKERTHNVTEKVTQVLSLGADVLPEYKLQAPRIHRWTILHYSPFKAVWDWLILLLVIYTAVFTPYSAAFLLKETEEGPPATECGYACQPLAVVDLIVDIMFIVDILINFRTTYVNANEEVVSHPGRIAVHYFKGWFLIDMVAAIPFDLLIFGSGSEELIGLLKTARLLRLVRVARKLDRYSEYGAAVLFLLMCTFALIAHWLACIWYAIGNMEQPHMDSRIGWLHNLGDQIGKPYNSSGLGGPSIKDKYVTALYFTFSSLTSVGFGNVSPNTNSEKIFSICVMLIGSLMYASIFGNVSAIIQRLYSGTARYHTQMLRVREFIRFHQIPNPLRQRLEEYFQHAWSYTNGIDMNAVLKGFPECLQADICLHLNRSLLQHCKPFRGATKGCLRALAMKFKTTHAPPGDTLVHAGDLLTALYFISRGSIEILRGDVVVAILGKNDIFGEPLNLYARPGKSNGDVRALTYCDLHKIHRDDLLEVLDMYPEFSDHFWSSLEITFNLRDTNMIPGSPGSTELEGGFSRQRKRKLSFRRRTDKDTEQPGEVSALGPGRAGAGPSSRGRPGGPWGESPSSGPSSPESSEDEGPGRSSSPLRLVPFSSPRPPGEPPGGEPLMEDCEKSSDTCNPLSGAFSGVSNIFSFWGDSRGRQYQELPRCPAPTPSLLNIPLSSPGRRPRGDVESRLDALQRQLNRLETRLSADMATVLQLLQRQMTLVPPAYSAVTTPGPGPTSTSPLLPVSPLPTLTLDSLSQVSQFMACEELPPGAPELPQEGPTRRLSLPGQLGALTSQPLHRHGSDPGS

Row | Stability [1] | Stability [2] | solubility [3] [µM] | inhibition [4] [%] | Stability [5] | Ki [6] [nM] | IC50 [7] [nM] | half-life [8] [h] | AUC(0-t) [9] [µM·h] | inhibition [10] [%] | Cmax [11] [µM] | bioavailability [12] [%] | inhibition [13] [%] | Ki [14] [nM] | Structure (SMILES) | further results
1 | Stable | Stable | < 6 | 27 | Stable | 3.6 | 90 | 5 | 67 | 6 | 6.6 | 42 | 39 | 8.8 | CCCn1c(=O)c2[nH]c(-c3cnn(CC#Cc4cccc(OC(F)(F)F)c4)c3)nc2n(CCC)c1=O | –
2 | Stable | Stable | 21 (≈ 10.2 µg/mL) | 37 | Stable | 13 | 107 | 6.1 | 60 | 0 | 13 | 76 | 17 | 8 | CCCn1c(=O)c2[nH]c(-c3cnn(CC#Cc4cccc(OC(F)(F)F)c4)c3)nc2n(CC)c1=O | IC50 [15]: > 25000 nM; IC50 [16]: > 10000 nM; IC50 [17]: > 100000 nM; Activity [18]: Active; IC50 [19]: > 100000 nM; inhibition [20]: Active
3 | Stable | Stable | 529 (≈ 244 µg/mL) | 32 | Stable | 5.3 | 2000 | 1.8 | 2.2 | 0 | 1.9 | 10 | 20 | 1.8 | CCCn1c(=O)c2[nH]c(-c3cnn(CC#Cc4cccc(C(=O)O)c4)c3)nc2n(CCC)c1=O | efflux ratio [21]: 12
4 | – | – | – | 64 | – | 4.9 | – | – | – | 32 | – | – | 43 | – | CCCn1c(=O)c2[nH]c(-c3cnn(CC#Cc4cccc(C(F)(F)F)c4)c3)nc2n(CCC)c1=O | –
5 | – | – | – | 64 | – | 6.7 | – | – | – | 0 | – | – | 87 | – | CCCn1c(=O)c2[nH]c(-c3cnn(CC#Cc4cccc(F)c4)c3)nc2n(CCC)c1=O | –
6 | – | – | – | 69 | – | 62 | – | – | – | 32 | – | – | 56 | – | C#CCn1cc(-c2nc3c([nH]2)c(=O)n(CCC)c(=O)n3CCC)cn1 | –
7 | – | – | – | 58 | – | 7.4 | – | – | – | 23 | – | – | 73 | – | CCCn1c(=O)c2[nH]c(-c3cnn(CC#Cc4cccc(F)c4)c3)nc2n(CC)c1=O | –
8 | – | – | – | 56 | – | 7.3 | – | – | – | 33 | – | – | 92 | – | CCCn1c(=O)c2[nH]c(-c3cnn(CC#Cc4ccc(F)cc4)c3)nc2n(CC)c1=O | –
